Values after ≈ are worked out from the molar mass of the structure shown.
Key:
Format in all cases: functional
Mus musculus [1] = species on record: Mus musculus; assay: In vitro inhibition of interleukin-2 (IL-2) production induced by stimulating lymphocytes derived from mouse spleens with the […]; details: Spleen
Summary of the method: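 Compounds added with concanavalin A to the primary culture; supernatants collected at 48 h. IL-2 content measured by growth of IL-2-dependent CTLL cells, read as tritiated thymidine incorporation after 48 h. IC50 determined, with cyclosporin A run in parallel.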

Mus musculus [2] = species on record: Mus musculus; assay: In vitro efficacy on humoral immune response by Mishell-Dutton assay (MD).
Summary of the method: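 Spleen lymphocytes from female OF1 mice (ca. 10 x 10^6) cultured 3 days with sheep erythrocytes (ca. 30 x 10^6) and test compound. Cells then plated on agar with fresh erythrocytes; plaques form by complement lysis. Read-out is the count of antibody-producing plaque-forming cells. Cyclosporin A run in parallel.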

Mus musculus [3] = species on record: Mus musculus; assay: In vitro efficacy to suppress lymphocyte proliferation as measured by the incorporation of a labeled precursor ([3H]- thymidine) into DNA in Mixed Lymphocyte reaction (MLR).
Summary of the method: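 Cells from spleens of female CBA mice aged 8–10 weeks (ca. 5 x 10^5). Compounds made up at 20 mg/mL in 9:1 (v/v) ethanol/Tween 80, then diluted in saline before adding to medium. Four concentrations per compound across 1.8–1000 ng/mL, in triplicate cultures. IC50 is the calculated concentration giving 50% inhibition of proliferation. Cyclosporin A run in parallel as control.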

For `C/C=C/C[C@@H](C)[C@@H](O)[C@H]1C(=O)N[C@@H](CC)C(=O)N(C)CC(=O)N(C)[C@@H](CC(C)C)C(=O)N[C@@H](C(C)C)C(=O)N(C)[C@@H](CC(C)C)C(=O)N[C@@H](C)C(=O)N[C@H](COCc2ccccc2)C(=O)N(C)[C@@H](CC(C)C)C(=O)N(C)[C@@H](CC(C)C)C(=O)N(C)[C@@H](C(C)C)C(=O)N1C`, the IC50 (Mus musculus [1]) was 0.095 µg/mL (≈ 0.0726 µM), the IC50 (Mus musculus [2]) was 0.46 µg/mL (≈ 0.351 µM) and the IC50 (Mus musculus [3]) was 0.25 µg/mL (≈ 0.191 µM).
`C/C=C/C[C@@H](C)[C@@H](O)[C@H]1C(=O)N[C@@H](CC)C(=O)N(C)CC(=O)N(C)[C@@H](CC(C)C)C(=O)N[C@@H](C(C)C)C(=O)N(C)[C@@H](CC(C)C)C(=O)N[C@@H](C)C(=O)N[C@H](COCCOCCO)C(=O)N(C)[C@@H](CC(C)C)C(=O)N(C)[C@@H](CC(C)C)C(=O)N(C)[C@@H](C(C)C)C(=O)N1C` showed an IC50 (Mus musculus [1]) of 0.075 µg/mL (≈ 0.0574 µM), an IC50 (Mus musculus [2]) of 0.035 µg/mL (≈ 0.0268 µM) and an IC50 (Mus musculus [3]) of 0.17 µg/mL (≈ 0.13 µM).
With `C#CCOC[C@H]1NC(=O)[C@H](C)NC(=O)[C@H](CC(C)C)N(C)C(=O)[C@H](C(C)C)NC(=O)[C@H](CC(C)C)N(C)C(=O)CN(C)C(=O)[C@H](CC)NC(=O)[C@H]([C@H](O)[C@H](C)C/C=C/C)N(C)C(=O)[C@H](C(C)C)N(C)C(=O)[C@H](CC(C)C)N(C)C(=O)[C@H](CC(C)C)N(C)C1=O` the IC50 (Mus musculus [1]) was 0.09 µg/mL (≈ 0.0716 µM), the IC50 (Mus musculus [2]) was 0.036 µg/mL (≈ 0.0286 µM) and the IC50 (Mus musculus [3]) was 0.072 µg/mL (≈ 0.0573 µM).
Compound `C=C(CO)COC[C@H]1NC(=O)[C@H](C)NC(=O)[C@H](CC(C)C)N(C)C(=O)[C@H](C(C)C)NC(=O)[C@H](CC(C)C)N(C)C(=O)CN(C)C(=O)[C@H](CC)NC(=O)[C@H]([C@H](O)[C@H](C)C/C=C/C)N(C)C(=O)[C@H](C(C)C)N(C)C(=O)[C@H](CC(C)C)N(C)C(=O)[C@H](CC(C)C)N(C)C1=O` has an IC50 (Mus musculus [1]) of 0.048 µg/mL (≈ 0.0372 µM), an IC50 (Mus musculus [2]) of 0.032 µg/mL (≈ 0.0248 µM) and an IC50 (Mus musculus [3]) of under 0.008 µg/mL.
Compound `C=C(CCl)COC[C@H]1NC(=O)[C@H](C)NC(=O)[C@H](CC(C)C)N(C)C(=O)[C@H](C(C)C)NC(=O)[C@H](CC(C)C)N(C)C(=O)CN(C)C(=O)[C@H](CC)NC(=O)[C@H]([C@H](O)[C@H](C)C/C=C/C)N(C)C(=O)[C@H](C(C)C)N(C)C(=O)[C@H](CC(C)C)N(C)C(=O)[C@H](CC(C)C)N(C)C1=O` has an IC50 (Mus musculus [1]) of over 0.1 µg/mL, an IC50 (Mus musculus [2]) of 0.23 µg/mL (≈ 0.176 µM) and an IC50 (Mus musculus [3]) of 0.27 µg/mL (≈ 0.207 µM).
Compound `C/C=C/C[C@@H](C)[C@@H](O)[C@H]1C(=O)N[C@@H](CC)C(=O)N(C)CC(=O)N(C)[C@@H](CC(C)C)C(=O)N[C@@H](C(C)C)C(=O)N(C)[C@@H](CC(C)C)C(=O)N[C@@H](C)C(=O)N[C@H](COCCO)C(=O)N(C)[C@@H](CC(C)C)C(=O)N(C)[C@@H](CC(C)C)C(=O)N(C)[C@@H](C(C)C)C(=O)N1C` [OXECLOSPORIN] has an IC50 (Mus musculus [1]) of 0.006 µg/mL (≈ 0.00475 µM), an IC50 (Mus musculus [2]) of 0.018 µg/mL (≈ 0.0143 µM) and an IC50 (Mus musculus [3]) of under 0.008 µg/mL.
In the case of `C/C=C/C[C@@H](C)[C@@H](O)[C@H]1C(=O)N[C@@H](CC)C(=O)N(C)CC(=O)N(C)[C@@H](CC(C)C)C(=O)N[C@@H](C(C)C)C(=O)N(C)[C@@H](CC(C)C)C(=O)N[C@@H](C)C(=O)N[C@H](COCC(=O)O)C(=O)N(C)[C@@H](CC(C)C)C(=O)N(C)[C@@H](CC(C)C)C(=O)N(C)[C@@H](C(C)C)C(=O)N1C`, the IC50 (Mus musculus [1]) is reported as 0.53 µg/mL (≈ 0.415 µM), the IC50 (Mus musculus [2]) is reported as 0.48 µg/mL (≈ 0.376 µM) and the IC50 (Mus musculus [3]) is reported as 0.44 µg/mL (≈ 0.345 µM).
`C/C=C/C[C@@H](C)[C@@H](O)[C@H]1C(=O)N[C@@H](CC)C(=O)N(C)CC(=O)N(C)[C@@H](CC(C)C)C(=O)N[C@@H](C(C)C)C(=O)N(C)[C@@H](CC(C)C)C(=O)N[C@@H](C)C(=O)N[C@H](COCCC2OCCO2)C(=O)N(C)[C@@H](CC(C)C)C(=O)N(C)[C@@H](CC(C)C)C(=O)N(C)[C@@H](C(C)C)C(=O)N1C` showed an IC50 (Mus musculus [1]) of 0.086 µg/mL (≈ 0.0652 µM), an IC50 (Mus musculus [2]) of 0.105 µg/mL (≈ 0.0796 µM) and an IC50 (Mus musculus [3]) of 0.117 µg/mL (≈ 0.0887 µM).
In the case of `C/C=C/C[C@@H](C)[C@@H](O)[C@H]1C(=O)N[C@@H](CC)C(=O)N(C)CC(=O)N(C)[C@@H](CC(C)C)C(=O)N[C@@H](C(C)C)C(=O)N(C)[C@@H](CC(C)C)C(=O)N[C@@H](C)C(=O)N[C@H](COC)C(=O)N(C)[C@@H](CC(C)C)C(=O)N(C)[C@@H](CC(C)C)C(=O)N(C)[C@@H](C(C)C)C(=O)N1C`, the IC50 (Mus musculus [1]) is reported as 0.024 µg/mL (≈ 0.0195 µM), the IC50 (Mus musculus [2]) is reported as under 0.01 µg/mL and the IC50 (Mus musculus [3]) is reported as under 0.008 µg/mL.
For `C/C=C/C[C@@H](C)[C@@H](O)[C@H]1C(=O)N[C@@H](CC)C(=O)N(C)CC(=O)N(C)[C@@H](CC(C)C)C(=O)N[C@@H](C(C)C)C(=O)N(C)[C@@H](CC(C)C)C(=O)N[C@@H](C)C(=O)N[C@H](CO)C(=O)N(C)[C@@H](CC(C)C)C(=O)N(C)[C@@H](CC(C)C)C(=O)N(C)[C@@H](C(C)C)C(=O)N1C`, the IC50 (Mus musculus [1]) was under 0.008 µg/mL, the IC50 (Mus musculus [2]) was 0.026 µg/mL (≈ 0.0213 µM) and the IC50 (Mus musculus [3]) was under 0.008 µg/mL.
In the case of `C=C(COC[C@H]1NC(=O)[C@H](C)NC(=O)[C@H](CC(C)C)N(C)C(=O)[C@H](C(C)C)NC(=O)[C@H](CC(C)C)N(C)C(=O)CN(C)C(=O)[C@H](CC)NC(=O)[C@H]([C@H](O)[C@H](C)C/C=C/C)N(C)C(=O)[C@H](C(C)C)N(C)C(=O)[C@H](CC(C)C)N(C)C(=O)[C@H](CC(C)C)N(C)C1=O)CO[Si](C)(C)C(C)(C)C`, the IC50 (Mus musculus [1]) is reported as over 1 µg/mL, the IC50 (Mus musculus [2]) is reported as over 1 µg/mL and the IC50 (Mus musculus [3]) is reported as 0.45 µg/mL (≈ 0.321 µM).
Compound `C/C=C/C[C@@H](C)[C@@H](O)[C@H]1C(=O)N[C@@H](CC)C(=O)N(C)CC(=O)N(C)[C@@H](CC(C)C)C(=O)N[C@@H](C(C)C)C(=O)N(C)[C@@H](CC(C)C)C(=O)N[C@@H](C)C(=O)N[C@H](COCC(=O)OC(C)(C)C)C(=O)N(C)[C@@H](CC(C)C)C(=O)N(C)[C@@H](CC(C)C)C(=O)N(C)[C@@H](C(C)C)C(=O)N1C` has an IC50 (Mus musculus [1]) of over 1 µg/mL, an IC50 (Mus musculus [2]) of 0.41 µg/mL (≈ 0.308 µM) and an IC50 (Mus musculus [3]) of 0.24 µg/mL (≈ 0.18 µM).
In the case of `C/C=C/C[C@@H](C)[C@@H](O)[C@H]1C(=O)N[C@@H](CC)C(=O)N(C)CC(=O)N(C)[C@@H](CC(C)C)C(=O)N[C@@H](C(C)C)C(=O)N(C)[C@@H](CC(C)C)C(=O)N[C@@H](C)C(=O)N[C@H](COCCOC(C)=O)C(=O)N(C)[C@@H](CC(C)C)C(=O)N(C)[C@@H](CC(C)C)C(=O)N(C)[C@@H](C(C)C)C(=O)N1C`, the IC50 (Mus musculus [1]) is reported as 0.012 µg/mL (≈ 0.0092 µM), the IC50 (Mus musculus [2]) is reported as 0.028 µg/mL (≈ 0.0215 µM) and the IC50 (Mus musculus [3]) is reported as 0.018 µg/mL (≈ 0.0138 µM).
`C/C=C/C[C@@H](C)[C@@H](O)[C@H]1C(=O)N[C@@H](CC)C(=O)N(C)CC(=O)N(C)[C@@H](CC(C)C)C(=O)N[C@@H](C(C)C)C(=O)N(C)[C@@H](CC(C)C)C(=O)N[C@@H](C)C(=O)N[C@H](COCCNS(=O)(=O)c2cccc3c(N(C)C)cccc23)C(=O)N(C)[C@@H](CC(C)C)C(=O)N(C)[C@@H](CC(C)C)C(=O)N(C)[C@@H](C(C)C)C(=O)N1C` gave an IC50 (Mus musculus [1]) of 0.057 µg/mL (≈ 0.0381 µM), an IC50 (Mus musculus [2]) of 0.048 µg/mL (≈ 0.0321 µM) and an IC50 (Mus musculus [3]) of 0.11 µg/mL (≈ 0.0736 µM).
`C/C=C/C[C@@H](C)[C@@H](O)[C@H]1C(=O)N[C@@H](CC)C(=O)N(C)CC(=O)N(C)[C@@H](CC(C)C)C(=O)N[C@@H](C(C)C)C(=O)N(C)[C@@H](CC(C)C)C(=O)N[C@@H](C)C(=O)N[C@H](COCC(C)CO)C(=O)N(C)[C@@H](CC(C)C)C(=O)N(C)[C@@H](CC(C)C)C(=O)N(C)[C@@H](C(C)C)C(=O)N1C` (stereo partly specified) was tested, and the IC50 (Mus musculus [1]) was 0.017 µg/mL (≈ 0.0132 µM), the IC50 (Mus musculus [2]) was 0.024 µg/mL (≈ 0.0186 µM) and the IC50 (Mus musculus [3]) was 0.013 µg/mL (≈ 0.0101 µM).
In the case of `C=C(COC[C@H]1NC(=O)[C@H](C)NC(=O)[C@H](CC(C)C)N(C)C(=O)[C@H](C(C)C)NC(=O)[C@H](CC(C)C)N(C)C(=O)CN(C)C(=O)[C@H](CC)NC(=O)[C@H]([C@H](O)[C@H](C)C/C=C/C)N(C)C(=O)[C@H](C(C)C)N(C)C(=O)[C@H](CC(C)C)N(C)C(=O)[C@H](CC(C)C)N(C)C1=O)C(=O)OC`, the IC50 (Mus musculus [1]) is reported as 0.1 µg/mL (≈ 0.0759 µM), the IC50 (Mus musculus [2]) is reported as 0.016 µg/mL (≈ 0.0122 µM) and the IC50 (Mus musculus [3]) is reported as 0.04 µg/mL (≈ 0.0304 µM).
In the case of `C=CCOC[C@H]1NC(=O)[C@H](C)NC(=O)[C@H](CC(C)C)N(C)C(=O)[C@H](C(C)C)NC(=O)[C@H](CC(C)C)N(C)C(=O)CN(C)C(=O)[C@H](CC)NC(=O)[C@H]([C@H](O)[C@H](C)C/C=C/C)N(C)C(=O)[C@H](C(C)C)N(C)C(=O)[C@H](CC(C)C)N(C)C(=O)[C@H](CC(C)C)N(C)C1=O`, the IC50 (Mus musculus [1]) is reported as 0.115 µg/mL (≈ 0.0914 µM), the IC50 (Mus musculus [2]) is reported as 0.032 µg/mL (≈ 0.0254 µM) and the IC50 (Mus musculus [3]) is reported as 0.088 µg/mL (≈ 0.0699 µM).
